# According to the EternaBench riboswitch data:
# Assays:
# MS2 coat protein [1] = test: apparent Kd, MS2 coat protein; higher = weaker binding; RNA-MaP array
# Outline: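 Fluorescently labeled MS2 coat protein, from 1.5 nM to 3 μM, was incubated at room temperature with designed RNAs transcribed on an Illumina sequencing chip from sequenced DNA templates. Times ran from 0.8–1.5 h at the lowest concentrations to 10–20 min at the highest, in Tris-HCl pH 7.5 buffer with KCl, MgCl2, BSA, DTT, tRNA and Tween20, with or without input ligand. Each apparent Kd is the median of per-cluster binding-curve fits, and designs with fewer than 10 measured clusters were excluded.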
# MS2 coat protein [2] = test: apparent Kd, MS2 coat protein; higher = weaker binding; RNA-MaP array; FMN 200 µM where present
# Outline: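 Designs were transcribed by stalled E. coli RNA polymerase on Illumina sequencing-chip clusters. They were titrated with SNAP-549-labelled MS2 coat protein from 0.7 or 1.5 nM, doubling to 3 µM, in 100 mM Tris-HCl pH 7.5, 80 mM KCl, 4 mM MgCl2, BSA, DTT, yeast tRNA and Tween-20, without and then with constant ligand. The apparent Kd is the median of filtered per-cluster fits after normalisation of green signal to red-channel RNA signal and control-cluster median Fmax.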
# [3] = designed as: OFF switch for flavin mononucleotide, no ligand
# [4] = ligand present: flavin mononucleotide, designed as: OFF switch for flavin mononucleotide
# [5] = designed as: ON switch for flavin mononucleotide, no ligand
# [6] = ligand present: flavin mononucleotide, designed as: ON switch for flavin mononucleotide
Sequence,apparent Kd (MS2 coat protein [1]; [3]) [µM],apparent Kd (MS2 coat protein [1]; [4]) [µM],apparent Kd (MS2 coat protein [2]; [3]) [µM],apparent Kd (MS2 coat protein [2]; [4]) [µM],also measured
CUCAAACAUGAGGAUCACCCAUGUAAGGAUAUCCGUAAUAAAUUUGGUAAGAGGCGGCGGAGAAGGUACGCAGC,0.0192,0.0179,,,
ACCAUCAUUGUUAGGAUAUGUAGAGUACUGAGGCUACAGAAGGAACAUGAGGAUCACCCAUGUGUUUCGGUGUA,0.031,0.126,,,
AGACAUGGCGGAUAGGAUAUGUGGGCGUCUACAUGAGGAUCACCCAUGUUGCUCGGAUGCAAUCUACAGAAGGAUCGACCCAGUGC,,,,,apparent Kd (MS2 coat protein [1]; [5]): 0.106 µM; apparent Kd (MS2 coat protein [1]; [6]): 0.0161 µM
AUCAUGUAAGGAUAUGCCGAACCUGUUUUGUCGCGGUUAAAGCAGAAGGUACAUGAGGAUCACCCAUGUUAAAU,0.0562,0.0544,,,
CCGUAUCCGUAGGAUAUCGACACGAGUCACGUGCGAGAAGGACGGACAUGAGGAUCACCCAUGUAUGCUUCGUG,0.0226,0.0484,,,
GAUUGCAUCGAUUCUCCACUCGCACCUGAUACCAGCGAUAGAAUUCGCCCUUGGCAGCAGUACACAUGAGGAUCACCCAUGUUAU,,,,,"apparent Kd (MS2 coat protein [1]; designed as: OFF switch for theophylline, no ligand): 0.0307 µM; apparent Kd (MS2 coat protein [1]; ligand present: theophylline, designed as: OFF switch for theophylline): 0.0751 µM"
AGACAUGAGGAUCACCCAUGUUGCUGUACAGGAGUUAAAGUCUAGGAUAUUGGGUCAGAAAGCGACAAGAAGGAGACACGCCAG,,,,,apparent Kd (MS2 coat protein [1]; [5]): 0.0112 µM; apparent Kd (MS2 coat protein [1]; [6]): 0.00847 µM
AAAUUAAUCAGAGGAUAUAGACAUGAGGAUCACCCAUGUACCAAAAUCGCGAAGAAGGAUCCGUGCUAGAAGGCAGAAUACAUA,0.0103,0.00865,,,
UCUGUGAUCAACAUGAGGAUCACCCAUGUUACCACCUCUAGGCAGGAUAUGAGCGUACUAAGAAGUCAGAAGGGCCUUUUUACG,,,,,apparent Kd (MS2 coat protein [1]; [5]): 0.0183 µM; apparent Kd (MS2 coat protein [1]; [6]): 0.0101 µM
CUGAGCAAAGGAUAUACUAAUUGUGAGUGACCCAGUUAACGACAUGAGGAUCACCCAUGUAGAAGGUUGGAACA,0.0264,0.0246,,,
AGUUAACCGGGUGUUCUACAUGAGGAUCACCCAUGUACACUCAGAAGGCUCGAAUCUAGGGAUGGAGAGGAUAUGAAAACUGAU,0.0215,0.0365,,,
CCGCAUAUGUGCCCAAUAUAACAUGAGGAUCACCCAUGUGGUAGAAGGAAUGCUCACGGCUCUCAUUAGGAUAUACCAGACUAU,,,,,apparent Kd (MS2 coat protein [1]; [5]): 0.0182 µM; apparent Kd (MS2 coat protein [1]; [6]): 0.0175 µM
AAAACUACAGAUACCUUAACAUGAGGAUCACCCAUGUGAGCUGAGGAUAUGUCCACGCUUUAAGGACAGAAGGCAGGAGCAUAG,0.0252,0.0369,,,
GUGGUCAGACAUGAGGAUCACCCAUGUGGAAUAAAUAACAACUAGGAUAUAUAAUAUAGGAUAUAAUAGAAGGAGUGAUUGGUG,,,,,apparent Kd (MS2 coat protein [2]; [5]): 0.141 µM; apparent Kd (MS2 coat protein [2]; [6]): 0.188 µM
ACAGCGGAGGCAGGAUAUCGCACAUGAGGAUCACCCAUGUGGUUAUUUACGGGUUGGUGGUCACGCGAGAAGGGCCAACCAUAA,,,0.059,0.0317,
UGGGUAAAUGUAGGAUAUCCAUAAUAAUAAUAAGGAGAAGGACAUGAGGAUCACCCAUGUACAGGGAAUUACCCAUUUCCUCUC,,,1.34,1.17,
UAAUAAUAAUAAUAAUCCUGCAUACAUGAGGAUCACCCAUGUAAGGAUAUCGUCAGGAAUACUGACGAGAAGGUACAUAGCAGG,,,0.0158,0.0193,
CAGUCUACAGGAUAUACAUGAGGAUCACCCAUGUUUAUCAACUUUCAGUAAUCCAUAUGUAGAAGGGUAGACUG,,,0.0239,0.0791,
GUGCGGGUGCCACAGGAUAUACGUGGAUCGACAUGAGGAUCACCCAUGUAUAUCCUAAUAAUUGCGUAGAAGGGUGGUCAGCCGU,,,,,apparent Kd (MS2 coat protein [2]; [5]): 0.845 µM; apparent Kd (MS2 coat protein [2]; [6]): 0.149 µM
CUGUCGAUAUCAGGAUAUCGAUUAAUUACAUGAGGAUCACCCAUGUUGACAUGGAAUAUAACUUGCGAGAAGGGAUUACGAUAG,,,,,apparent Kd (MS2 coat protein [2]; [5]): 0.0283 µM; apparent Kd (MS2 coat protein [2]; [6]): 0.0223 µM
GCAGAUCAAGUGAGGAUAUCGUCUACCUCGGUAGUCGAGAAGGCACAUGAGGAUCACCCAUGUGAUUGAUCUGC,,,0.0185,0.0259,
UUCCUGUCAGGAUAUGACUAGAUGCACGUUAGUGUGUUUACUUAGAAGGGACAUGAGGAUCACCCAUGUAGUCC,,,0.0362,0.033,
ACGUGUUAUACAGGAUAUGUUUAGGUACAAUCAUCCAGCUAUUAAUUUAUUACAGAAGGGUAAACAUGAGGAUCACCCAUGUCA,,,0.026,0.0159,
